# In ChEMBL document CHEMBL3244084, “A study of the mechanism of halothane-induced liver necrosis. Role of covalent binding of halothane metabolites to liver proteins in the rat” (J Med Chem, 1977):
# Activity calls are given as the source filed them. The rule behind the calls is not given here.
# Tests used:
# Rattus norvegicus [1] = assay: Toxicity in Sprague-Dawley rat assessed as liver necrosis at 23 mmol/kg, ip measured after 4 to 24 hrs; format: organism-based; details: in vivo
# Outline: (§1)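 Normal or phenobarbital-pretreated male Sprague-Dawley rats dosed ip with [14C]halothane in olive oil; controls received the vehicle. Rats killed by cervical dislocation 0.5-24 h after dosing. Liver slices fixed in 10% buffered formalin (pH 7.0) and paraffin-embedded. 6-µm sections stained with H&E and read by light microscopy. Necrosis graded on a 0-4+ scale. Six rats per time point.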
# Rattus norvegicus [2] = assay: Toxicity in phenobarbital pretreated Sprague-Dawley rat assessed as mortality at 4.6 mmol/kg, ip measured up to 24 hrs; format: organism-based; details: in vivo
# Outline: (§2)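 Male Sprague-Dawley rats, 100-120 g, fasted overnight before dosing and fed afterwards. Some received phenobarbital sodium 80 mg/kg ip in water for 3 days and were used on day 4. [1-14C]halothane in olive oil, 50 µCi/kg, was given ip. Mortality was recorded over the sacrifice schedule of 0.5-24 h, with six rats per time point. Vehicle controls received olive oil.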
# Liver [3] = assay: Protein binding in phenobarbital pretreated Sprague-Dawley rat liver protein at 4.6 to 23 mmol/kg, ip measured per mg of protein up to 24 hrs by scintillation counting; format: ADME, organism-based; details: in vivo
# Outline: (§3)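 Male Sprague-Dawley rats, normal or phenobarbital-pretreated (80 mg/kg ip, 3 days), received ip [1-14C]halothane in olive oil (50 µCi/kg). Liver homogenized 1 g/3 ml water at 0 °C. Protein precipitate washed ten times with hot (60 °C) methanol-ether 3:1, then digested in 1 N NaOH and counted. Protein measured by Lowry against BSA. Result expressed as nmol halothane equivalents per mg protein. Blank from [14C]halothane added to control homogenate was subtracted. Six rats.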
# Rattus norvegicus [4] = assay: Anesthetic activity in Sprague-Dawley rat assessed as duration of anesthesia at 23 mmol/kg, ip; format: functional
# Outline: (§4)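 Male Sprague-Dawley rats, 100-120 g, fasted overnight before dosing, fed afterwards. Single ip dose of [1-14C]halothane in olive oil (diluted with unlabeled halothane; 50 µCi 14C/kg). Duration of anesthesia recorded in normal and phenobarbital-pretreated rats. Pretreatment was phenobarbital sodium 80 mg/kg ip in water for 3 days, with use on day 4. Six rats per group.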
# Rattus norvegicus [5] = assay: Toxicity in phenobarbital pretreated Sprague-Dawley rat assessed as liver necrosis at 23 mmol/kg, ip measured after 24 hrs; format: organism-based; details: in vivo
# Rattus norvegicus [6] = assay: Toxicity in Sprague-Dawley rat assessed as liver necrosis at 4.6 mmol/kg, ip measured after 0.5 to 24 hrs by histopathological/light microscopy analysis (reference value: 0%); format: organism-based; details: in vivo; outline: as §1
# Rattus norvegicus [7] = assay: Toxicity in phenobarbital pretreated Sprague-Dawley rat assessed as mortality at 11.5 mmol/kg, ip measured up to 24 hrs; format: organism-based; details: in vivo; outline: as §2
# Rattus norvegicus [8] = assay: Toxicity in Sprague-Dawley rat assessed as liver necrosis at 11.5 mmol/kg, ip measured after 4 to 24 hrs; format: organism-based; details: in vivo; outline: as §1
# Rattus norvegicus [9] = assay: Toxicity in phenobarbital pretreated Sprague-Dawley rat assessed as multiple, discrete foci of liver parenchymal cell necrosis at 23 mmol/kg, ip measured after 0.5 to 24 hrs by histopathological/light microscopy analysis (reference value: 0%); format: organism-based; details: in vivo; outline: as §1
# Rattus norvegicus [10] = assay: Toxicity in phenobarbital pretreated Sprague-Dawley rat assessed as serum glutamic pyruvic transaminase level in blood at 4.6 mmol/kg, ip measured after 0.5 to 24 hrs (reference value: 15 +/- 2 IU/L); format: organism-based; details: in vivo
# Rattus norvegicus [11] = assay: Toxicity in Sprague-Dawley rat assessed as mortality at 23 mmol/kg, ip measured up to 24 hrs; format: organism-based; details: in vivo; outline: as §2
# Rattus norvegicus [12] = assay: Toxicity in Sprague-Dawley rat assessed as liver necrosis at 4.6 mmol/kg, ip measured after 0.5 to 24 hrs; format: organism-based; details: in vivo; outline: as §1
# Rattus norvegicus [13] = assay: Toxicity in phenobarbital pretreated Sprague-Dawley rat assessed as serum glutamic pyruvic transaminase level in blood at 11.5 mmol/kg, ip measured after 0.5 to 24 hrs (reference value: 15 +/- 2 IU/L); format: organism-based; details: in vivo
# Rattus norvegicus [14] = assay: Toxicity in phenobarbital pretreated Sprague-Dawley rat assessed as liver necrosis at 4.6 mmol/kg, ip measured after 0.5 to 24 hrs; format: organism-based; details: in vivo; outline: as §1
# Rattus norvegicus [15] = assay: Toxicity in phenobarbital pretreated Sprague-Dawley rat assessed as mortality at 23 mmol/kg, ip measured up to 24 hrs; format: organism-based; details: in vivo; outline: as §2
# Rattus norvegicus [16] = assay: Toxicity in phenobarbital pretreated Sprague-Dawley rat assessed as multiple, discrete foci of liver parenchymal cell necrosis at 11.5 mmol/kg, ip measured after 0.5 to 24 hrs by histopathological/light microscopy analysis (reference value: 0%); format: organism-based; details: in vivo; outline: as §1
# Rattus norvegicus [17] = assay: Drug uptake in Sprague-Dawley rat assessed as radioactivity in DNA fraction at 4.6 to 23 mmol/kg, ip measured up to 24 hrs by scintillation counting; format: ADME, organism-based; details: in vivo
# Outline: (§5)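 Male Sprague-Dawley rats, 100-120 g, fasted overnight. [1-14C]Halothane in olive oil (50 µCi/kg) given ip at 4.6, 11.5 or 23.0 mmol/kg. Rats killed at 0.5-24 h. Lipid fraction isolated from 1 g liver by the Folch method; DNA fraction by the Irving-Veazey method; proteins handled as for binding. Radioactivity counted by liquid scintillation. Means of six rats.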
# Rattus norvegicus [18] = assay: Toxicity in Sprague-Dawley rat assessed as serum glutamic pyruvic transaminase level in blood at 4.6 mmol/kg, ip measured after 0.5 to 24 hrs (reference value: 14 +/- 2 IU/L); format: organism-based; details: in vivo
# Rattus norvegicus [19] = assay: Toxicity in Sprague-Dawley rat assessed as liver necrosis at 11.5 mmol/kg, ip measured after 0.5 to 24 hrs by histopathological/light microscopy analysis (reference value: 0%); format: organism-based; details: in vivo; outline: as §1
# Rattus norvegicus [20] = assay: Drug uptake in Sprague-Dawley rat assessed as radioactivity in lipid fraction at 4.6 to 23 mmol/kg, ip measured at 1 to 6 hrs by scintillation counting; format: ADME, organism-based; details: in vivo; outline: as §5
# Rattus norvegicus [21] = assay: Toxicity in phenobarbital pretreated Sprague-Dawley rat assessed as serum glutamic pyruvic transaminase level in blood at 23 mmol/kg, ip measured after 0.5 to 24 hrs (reference value: 15 +/- 2 IU/L); format: organism-based; details: in vivo
# Rattus norvegicus [22] = assay: Anesthetic activity in Sprague-Dawley rat assessed as duration of anesthesia at 11.5 mmol/kg, ip; format: functional; outline: as §4
# Rattus norvegicus [23] = assay: Toxicity in phenobarbital pretreated Sprague-Dawley rat assessed as liver necrosis at 11.5 mmol/kg, ip measured after 24 hrs; format: organism-based; details: in vivo
# Rattus norvegicus [24] = assay: Toxicity in Sprague-Dawley rat assessed as mortality at 11.5 mmol/kg, ip measured up to 24 hrs; format: organism-based; details: in vivo; outline: as §2
# Liver [25] = assay: Protein binding in Sprague-Dawley rat liver protein at 4.6 to 23 mmol/kg, ip measured per mg of protein up to 24 hrs by scintillation counting; format: ADME, organism-based; details: in vivo; outline: as §3
# Rattus norvegicus [26] = assay: Drug uptake in Sprague-Dawley rat assessed as radioactivity in liver protein at 4.6 to 23 mmol/kg, ip measured up to 24 hrs by scintillation counting; format: ADME, organism-based; details: in vivo; outline: as §5
# Rattus norvegicus [27] = assay: Toxicity in Sprague-Dawley rat assessed as mortality at 4.6 mmol/kg, ip measured up to 24 hrs; format: organism-based; details: in vivo; outline: as §2
# Rattus norvegicus [28] = assay: Toxicity in Sprague-Dawley rat assessed as serum glutamic pyruvic transaminase level in blood at 23 mmol/kg, ip measured after 0.5 to 24 hrs (reference value: 14 +/- 2 IU/L); format: organism-based; details: in vivo
# Rattus norvegicus [29] = assay: Toxicity in phenobarbital pretreated Sprague-Dawley rat assessed as liver necrosis at 4.6 mmol/kg, ip measured after 0.5 to 24 hrs by histopathological/light microscopy analysis (reference value: 0%); format: organism-based; details: in vivo; outline: as §1
# Rattus norvegicus [30] = assay: Drug uptake in Sprague-Dawley rat assessed as radioactivity in lipid fraction at 4.6 to 23 mmol/kg, ip measured at 6 to 8 hrs by scintillation counting; format: ADME, organism-based; details: in vivo; outline: as §5
# Rattus norvegicus [31] = assay: Toxicity in Sprague-Dawley rat assessed as serum glutamic pyruvic transaminase level in blood at 11.5 mmol/kg, ip measured after 0.5 to 24 hrs (reference value: 14 +/- 2 IU/L); format: organism-based; details: in vivo
# Rattus norvegicus [32] = assay: Toxicity in Sprague-Dawley rat assessed as liver necrosis at 23 mmol/kg, ip measured after 0.5 to 24 hrs by histopathological/light microscopy analysis (reference value: 0%); format: organism-based; details: in vivo; outline: as §1
# Rattus norvegicus [33] = assay: Anesthetic activity in Sprague-Dawley rat assessed as duration of anesthesia at 4.6 mmol/kg, ip; format: functional, organism-based; details: tested as the 14C-labelled form; outline: as §4
smiles,measurement,setting,value
F[14C](F)(F)C(Cl)Br (stereo not drawn),Activity,Rattus norvegicus [1],Non-toxic
same,Activity,Rattus norvegicus [2],Non-toxic
same,PB,Liver [3],> 2 nmol/mg
same,Time,Rattus norvegicus [4],3.75 h
same,Activity,Rattus norvegicus [5],Toxic
same,Activity,Rattus norvegicus [6],0%
same,Activity,Rattus norvegicus [7],Non-toxic
same,Activity,Rattus norvegicus [8],Non-toxic
same,Activity,Rattus norvegicus [9],6%
same,Activity,Rattus norvegicus [10],19 IU/L
same,Activity,Rattus norvegicus [11],Non-toxic
same,Activity,Rattus norvegicus [12],Non-toxic
same,Activity,Rattus norvegicus [13],37 IU/L
same,Activity,Rattus norvegicus [14],Non-toxic
same,Activity,Rattus norvegicus [15],Non-toxic
same,Activity,Rattus norvegicus [16],< 6%
same,Drug uptake,Rattus norvegicus [17],Not Active
same,Activity,Rattus norvegicus [18],16 IU/L
same,Activity,Rattus norvegicus [19],0%
same,Drug uptake,Rattus norvegicus [20],Active
same,Activity,Rattus norvegicus [21],58 IU/L
same,Time,Rattus norvegicus [22],1.92 h
same,Activity,Rattus norvegicus [23],Toxic
same,Activity,Rattus norvegicus [24],Non-toxic
same,PB,Liver [25],0.8 nmol/mg
same,Drug uptake,Rattus norvegicus [26],Active
same,Activity,Rattus norvegicus [27],Non-toxic
same,Activity,Rattus norvegicus [28],18 IU/L
same,Activity,Rattus norvegicus [29],0%
same,Drug uptake,Rattus norvegicus [30],Not Active
same,Activity,Rattus norvegicus [31],18 IU/L
same,Activity,Rattus norvegicus [32],0%
FC(F)(F)C(Cl)Br (stereo not drawn),Activity,Rattus norvegicus [33],inactive
